Consider one substance from paper PMC4212793 (ACS Nano, 2014).

Data set [1] concerns neonatal rat cardiomyocytes (NRCMs). The experiment in a line: Cytoprotection against H2O2 oxidative stress, Live/Dead staining. The following applies: H2O2 200 μM, 2 h; p < 0.001; N = 3. It counts as cell-based.
For data set [2] the following is noted: PA-RGDS self-assembled under similar conditions; cited from earlier work.
Data set [3] deals with mESC-CMs. The experiment in a line: Mouse myocardial infarction model, engraftment of DiI-labelled mESC-CMs. It counts as in vivo, athymic nude mice (Foxn1nu). The following applies: heart sections 4 weeks after MI; p < 0.05; N = 3. In a few lines:
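Male athymic nude mice (Foxn1nu) underwent MI by left anterior descending coronary artery ligation. Immediately after surgery, 2 × 105 CM-DiI-prelabelled mESC-derived CMs from one differentiation batch, alone or encapsulated in test gel, were injected intramyocardially through 30 G needles at two border-zone sites. PBS and gel-only groups served as controls. Frozen OCT heart sections were fixed in 4% paraformaldehyde before imaging.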

For the substance C16-GTAGLIGQRGDS [PA-RGDS], the “viability after H2O2 (Live/Dead staining) compared to NRCMs without encapsulation” value in data set [1] is “significantly improved viability”. Besides, in data set [2], the “storage modulus (G′)” value is “around 100 Pa”. Moreover, the “number of engrafted DiI-positive mESC-CMs at 4 weeks compared to mESC-CMs only” value in data set [3] is “significantly higher”.
